Series [1] is described as follows: folding enthalpy; higher = less favourable; fluorescence melt of hairpins on a sequencing array, two-state fit. The note with it: sodium 0.088 M. The method, boiled down: (§1)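 To match UV melts, fitted temperatures were raised by 9.35 °C. These fits were bootstrapped two-state models that gave melting temperature and folding enthalpy, combined by inverse variance over four replicates. The input was normalised Cy3 fluorescence of library hairpins with annealed Cy3 and quencher oligos on a sequenced MiSeq flow cell, imaged in 50 mM Na-HEPES pH 8.0, 25 mM NaCl in 2.5 °C steps up to 60 °C.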

Series [2] is described as follows: melting temperature; fluorescence melt of hairpins on a sequencing array, two-state fit, raised by 9.35 °C to match UV melts. The note with it: sodium 0.088 M. The procedure, abridged:
as §1

Regarding GTAGGTGGAAACACTTAC (((.(((....))).))), the folding enthalpy in series [1] is -28.4 kcal/mol. Further, the Tm in series [2] was 39.5 °C.

In the case of GTAGGTGGAAACATCTGC (.((.((....)).)).), the folding enthalpy in series [1] is -18.4 kcal/mol. Moreover, the Tm in series [2] worked out at 30 °C.

Turning to GTAGTAGGAAACCACTAC (((((.(....).))))), the folding enthalpy in series [1] was -28.9 kcal/mol. Also, in series [2], the Tm is 35 °C.

With GTAGTAGGAAACTATTAC (((.(((....))).))), the folding enthalpy in series [1] was -17.7 kcal/mol. Further, the Tm in series [2] amounted to 29.9 °C.

GTAGTCGAAAGACATAC ((((((....))).))): the folding enthalpy in series [1] is -16.2 kcal/mol. The Tm in series [2] turned out to be 35.2 °C.

As for GTAGTCGAAAGACGTAC ((((((....))).))), the folding enthalpy in series [1] is -19.1 kcal/mol. Besides, in series [2], the Tm came out at 47.6 °C.

As to GTAGTGCCGAAAGGCTAC (((..(((....)))))), the folding enthalpy in series [1] was -9.39 kcal/mol. In addition, the Tm in series [2] was 36.2 °C.

Take GTAGTTGAAAAACTAC ((((((....)))))): the folding enthalpy in series [1] was -30.9 kcal/mol. In addition, in series [2], the Tm was found to be 48.9 °C.

GTAGTTGGAAACAACCAC ((.((((....)))).)): the folding enthalpy in series [1] is -18.7 kcal/mol. The Tm in series [2] stood at 32.6 °C.

With GTATAAACGAAAGTTTAC (((..(((....)))))), in series [1], the folding enthalpy was -11.8 kcal/mol. Moreover, the Tm in series [2] came out at 29.4 °C.

As for GTATACACGAAAGTGTAC (((..(((....)))))), the folding enthalpy in series [1] is -9.78 kcal/mol. Moreover, the Tm in series [2] turned out to be 31.1 °C.

With GTATACGAAAGTAAATAC ((((((....)))..))), in series [1], the folding enthalpy was -14.8 kcal/mol. Also, in series [2], the Tm was determined as 27.7 °C.

On to GTATACGAAAGTACATAC ((((((....)))..))), for which, in series [1], the folding enthalpy was -10.6 kcal/mol. The Tm in series [2] turned out to be 21.3 °C.

As for GTATACGAAAGTACGTAC ((((((....)))..))), the folding enthalpy in series [1] was -14 kcal/mol. Besides, the Tm in series [2] was found to be 26.7 °C.

For GTATACGCGAAAGCGTAC (((..(((....)))))), the folding enthalpy in series [1] is -7.12 kcal/mol. The Tm in series [2] is 37.9 °C.

For the sequence GTATACGGAAACGTATAC (((((((....))))))), the folding enthalpy in series [1] is -44.8 kcal/mol. For the same sequence, in series [2], the Tm was determined as 55.9 °C.

GTATACTCGAAAGAGTAC (((..(((....)))))): the folding enthalpy in series [1] was -11.6 kcal/mol. For the same sequence, the Tm in series [2] was found to be 35 °C.

As to GTATAGCGAAAGCTGTAC (((.(((....))).))), the folding enthalpy in series [1] is -31.5 kcal/mol. Besides, in series [2], the Tm amounted to 51.1 °C.

Take GTATAGGGAAACCTATAC (((((((....))))))): the folding enthalpy in series [1] is -41 kcal/mol. Moreover, in series [2], the Tm was determined as 50.1 °C.

For GTATAGGGAAACTTATAC (((((.(....).))))), the folding enthalpy in series [1] was -14.2 kcal/mol. In addition, the Tm in series [2] was determined as 27.7 °C.

With GTATATACGAAAGTATAC (((..(((....)))))), the folding enthalpy in series [1] is -16.1 kcal/mol. Besides, the Tm in series [2] stood at 29.6 °C.

As to GTATATCGAAAGATTAC (((.(((....)))))), the folding enthalpy in series [1] is -14.6 kcal/mol. The Tm in series [2] was 31 °C.

As for GTATATGCGAAAGCATAC (((..(((....)))))), in series [1], the folding enthalpy was -8.89 kcal/mol. In addition, the Tm in series [2] stood at 32.1 °C.

As for GTATATGGAAACATATGC (.(((((....))))).), the folding enthalpy in series [1] was -25 kcal/mol. The Tm in series [2] was determined as 36.5 °C.

Regarding GTATCACGAAAGTGCTAC (((.(((....))).))), in series [1], the folding enthalpy is -22.7 kcal/mol. Besides, the Tm in series [2] stood at 41.1 °C.

As to GTATCACGAAAGTGTAC (((.(((....)))))), in series [1], the folding enthalpy was -18.1 kcal/mol. In series [2], the Tm was 42.6 °C.

Consider GTATCAGAAATGATAC ((((((....)))))), for which, in series [1], the folding enthalpy is -31.6 kcal/mol. Also, the Tm in series [2] worked out at 45.6 °C.

Consider GTATCAGGAAACCGATAC (((((.(....).))))), for which the folding enthalpy in series [1] is -30.7 kcal/mol. Also, the Tm in series [2] turned out to be 38.1 °C.

As to GTATCAGGAAACTGACAC ((.((((....)))).)), in series [1], the folding enthalpy is -22.7 kcal/mol. In addition, the Tm in series [2] was 32.1 °C.

For GTATCAGGAAACTGATGC (.(((((....))))).), the folding enthalpy in series [1] is -24.8 kcal/mol. Besides, in series [2], the Tm was 45 °C.

With GTATCCGAAAGGATAC ((((((....)))))), in series [1], the folding enthalpy is -35.1 kcal/mol. For the same sequence, the Tm in series [2] turned out to be 65.8 °C.

On to GTATCCGGAAACGGATAC (((((((....))))))), for which the folding enthalpy in series [1] was -36.6 kcal/mol. Besides, the Tm in series [2] was 63.7 °C.

In the case of GTATCCGGAAACGGGTAC (((.(((....))).))), the folding enthalpy in series [1] is -42.2 kcal/mol. Moreover, the Tm in series [2] amounted to 51.3 °C.

For the sequence GTATCGCGAAAGCGTTAC (((.(((....))).))), the folding enthalpy in series [1] is -21.2 kcal/mol. In series [2], the Tm was 48.4 °C.

For GTATCGGAAACGATAC ((((((....)))))), the folding enthalpy in series [1] is -40.4 kcal/mol. Moreover, the Tm in series [2] came to 55.5 °C.

Turning to GTATCGGGAAACCGATAC (((((((....))))))), the folding enthalpy in series [1] is -42.3 kcal/mol. The Tm in series [2] is 62.2 °C.

On to GTATCGGGAAACTGATAC (((((.(....).))))), for which the folding enthalpy in series [1] was -37.3 kcal/mol. Further, the Tm in series [2] was found to be 45.3 °C.

(Values after the array DNA melting data of Ke et al. (doi:10.1101/2024.01.08.574731).)
